Key:
Type in all cases: functional
HOP-62 = assay: Cytotoxicity against human HOP62 cells; conditions: for CC50: read-out: LC50 (the source's name)
Summary of the method: (§1)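 Tested in the NCI 60 human tumor cell line panel (leukemia, NSCLC, colon, CNS, melanoma, ovarian, renal, prostate and breast lines) at five doses. A single-dose pre-screen at 10 μM selected which compounds went on. Effect was plotted against log10 drug concentration for each line. GI50 is the molar concentration giving 50% growth inhibition; LC50 is the concentration killing 50% of cells.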

OVCAR-3 = assay: Cytotoxicity against human OVCAR3 cells; conditions: for CC50: read-out: LC50 (the source's name); summary of the method: as §1
KM12 = assay: Cytotoxicity against human KM12 cells; conditions: for CC50: read-out: LC50 (the source's name); summary of the method: as §1
HL-60(TB) = assay: Cytotoxicity against human HL-60(TB) cells; summary of the method: as §1
DU-145 = assay: Cytotoxicity against human DU145 cells; conditions: for CC50: read-out: LC50 (the source's name); summary of the method: as §1
CCRF-CEM = assay: Cytotoxicity against human CCRF-CEM cells; conditions: for CC50: read-out: LC50 (the source's name); summary of the method: as §1
SF-539 = assay: Cytotoxicity against human SF539 cells; conditions: for CC50: read-out: LC50 (the source's name); summary of the method: as §1
NCI/ADR-RES = assay: Cytotoxicity against human NCI/ADR-RES cells; conditions: for CC50: read-out: LC50 (the source's name); summary of the method: as §1
M14 = assay: Cytotoxicity against human M14 cells; summary of the method: as §1
U-251 = assay: Cytotoxicity against human U251 cells; conditions: for CC50: read-out: LC50 (the source's name); summary of the method: as §1
SK-MEL-5 = assay: Cytotoxicity against human SK-MEL-5 cells; summary of the method: as §1
MDA-MB-435 = assay: Cytotoxicity against human MDA-MB-435 cells; conditions: for CC50: read-out: LC50 (the source's name)
Summary of the method: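 Tested in the NCI 60 human tumor cell line panel (leukemia, NSCLC, colon, CNS, melanoma, ovarian, renal, prostate and breast lines) at five doses. A single-dose pre-screen at 10 μM selected which compounds went on. Effect was plotted against log10 drug concentration for each line.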

HCT-116 = assay: Cytotoxicity against human HCT116 cells; conditions: for CC50: read-out: LC50 (the source's name); summary of the method: as §1
K562 = assay: Cytotoxicity against human K562 cells; summary of the method: as §1
HCT-15 = assay: Cytotoxicity against human HCT15 cells; conditions: for CC50: read-out: LC50 (the source's name); summary of the method: as §1
UACC-62 = assay: Cytotoxicity against human UACC62 cells; conditions: for CC50: read-out: LC50 (the source's name); summary of the method: as §1
SR = assay: Cytotoxicity against human SR cells; summary of the method: as §1
LOX IMVI = assay: Cytotoxicity against human LOXIMVI cells; conditions: for CC50: read-out: LC50 (the source's name); summary of the method: as §1
SF-268 = assay: Cytotoxicity against human SF268 cells; summary of the method: as §1
MOLT-4 = assay: Cytotoxicity against human MOLT4 cells; conditions: for CC50: read-out: LC50 (the source's name); summary of the method: as §1
UO-31 = assay: Cytotoxicity against human UO31 cells; conditions: for CC50: read-out: LC50 (the source's name); summary of the method: as §1
HOP-92 = assay: Cytotoxicity against human HOP92 cells; conditions: for CC50: read-out: LC50 (the source's name); summary of the method: as §1

| Compound | GI50 (OVCAR-3) | CC50 (OVCAR-3) | GI50 (HL-60(TB)) | LC50 (HL-60(TB)) | GI50 (CCRF-CEM) | CC50 (CCRF-CEM) | GI50 (SF-539) | CC50 (SF-539) | GI50 (NCI/ADR-RES) | CC50 (NCI/ADR-RES) | GI50 (M14) | CC50 (MDA-MB-435) | GI50 (HCT-116) | GI50 (K562) | GI50 (HCT-15) | CC50 (HCT-15) | GI50 (SR) | GI50 (LOX IMVI) | CC50 (LOX IMVI) | GI50 (SF-268) | other results |
| --- | --- | --- | --- | --- | --- | --- | --- | --- | --- | --- | --- | --- | --- | --- | --- | --- | --- | --- | --- | --- | --- |
| COc1ccc2c(c1)c(C=C1C(=O)NC(=S)NC1=O)cn2C(=O)c1ccccc1Br | 2.77 µM | 33.1 µM | 3.24 µM | > 100 µM | 4 µM | > 100 µM | 3 µM | 57.8 µM | 3.23 µM | > 100 µM | 3.52 µM | 8.43 µM | 3.76 µM | 3.8 µM | 3.83 µM | 89.9 µM | 2.55 µM | 2.92 µM | 47.9 µM | 3.86 µM | GI50 (HOP-62): 3.59 µM; CC50 (HOP-62): 64.3 µM; GI50 (KM12): 3.87 µM; CC50 (KM12): 51.9 µM; GI50 (DU-145): 3.01 µM; CC50 (DU-145): 53.6 µM; LC50 (M14): > 100 µM; GI50 (U-251): 3.09 µM; CC50 (U-251): 42.1 µM; GI50 (SK-MEL-5): 3.47 µM; LC50 (SK-MEL-5): > 50 µM; GI50 (MDA-MB-435): 1.77 µM; CC50 (HCT-116): > 100 µM; LC50 (K562): > 100 µM; GI50 (UACC-62): 3.38 µM; CC50 (UACC-62): 39.6 µM; LC50 (SR): > 100 µM; LC50 (SF-268): 52.2 µM |
| O=C1NC(=S)NC(=O)C1=Cc1cn(C(=O)c2cccc3ccccc23)c2ccccc12 | 2.46 µM | > 100 µM | 3.36 µM | > 100 µM | 3.35 µM | > 100 µM | 3.58 µM | 55.6 µM | 2.59 µM | > 100 µM | 3.22 µM | 46.2 µM | 2.9 µM | 3.71 µM | 3.6 µM | 58.6 µM | 2.74 µM | 3.59 µM | > 100 µM | 3.68 µM | GI50 (MOLT-4): 3.49 µM; CC50 (MOLT-4): 79 µM; LC50 (M14): 9.23 µM; GI50 (UO-31): 3.93 µM; CC50 (UO-31): > 100 µM; GI50 (HOP-92): 1.3 µM; CC50 (HOP-92): 44.8 µM; GI50 (MDA-MB-435): 1.91 µM; CC50 (HCT-116): > 100 µM; LC50 (K562): > 100 µM; LC50 (SR): 44.8 µM; LC50 (SF-268): 50.7 µM |
| COc1ccc2c(c1)c(C=C1C(=O)NC(=S)NC1=O)cn2C(=O)c1cccc2ccccc12 | 2.38 µM | 20.9 µM | 3.47 µM | > 100 µM | 3.31 µM | > 100 µM | 3.23 µM | > 100 µM | 3.14 µM | > 100 µM | 1.91 µM | 12 µM | 3.35 µM | 3.52 µM | 3.1 µM | > 100 µM | 3.32 µM | 3.8 µM | > 100 µM | 2.3 µM | GI50 (MOLT-4): 3.95 µM; CC50 (MOLT-4): > 100 µM; LC50 (M14): > 100 µM; GI50 (UO-31): 3.72 µM; CC50 (UO-31): > 100 µM; GI50 (HOP-92): 1.09 µM; CC50 (HOP-92): > 100 µM; GI50 (MDA-MB-435): 2.01 µM; CC50 (HCT-116): > 100 µM; LC50 (K562): > 100 µM; LC50 (SR): > 100 µM; LC50 (SF-268): > 100 µM |
| COc1ccc(C(=O)n2cc(C=C3C(=O)NC(=S)NC3=O)c3cc(OC)ccc32)cc1 | 1.26 µM | > 50 µM | 3.91 µM | – | 2.23 µM | > 50 µM | 2.56 µM | > 50 µM | 2.91 µM | – | 2.03 µM | 3.86 µM | 1.95 µM | 2.55 µM | 1.8 µM | > 50 µM | 1.45 µM | 1.86 µM | > 50 µM | 2.65 µM | GI50 (HOP-62): 3.12 µM; CC50 (HOP-62): > 50 µM; GI50 (KM12): 1.99 µM; CC50 (KM12): > 50 µM; GI50 (DU-145): 2.41 µM; CC50 (DU-145): > 50 µM; GI50 (U-251): 1.93 µM; CC50 (U-251): > 50 µM; GI50 (SK-MEL-5): 2.31 µM; GI50 (UACC-62): 2.33 µM; CC50 (UACC-62): > 50 µM |

Source: ChEMBL document CHEMBL2321824, “5-((1-Aroyl-1H-indol-3-yl)methylene)-2-thioxodihydropyrimidine-4,6(1H,5H)-diones as potential anticancer agents with anti-inflammatory properties” (2013)
